Data reported in ChEMBL document CHEMBL2176949 (J Med Chem, 2012).

How the values were obtained:
[1] = target: T1, Neuronal acetylcholine receptor; alpha4/beta2 (Homo sapiens, UniProt P17787+P43681); test: Agonist activity at human alpha4beta2 nAChR high sensitivity form expressed in human SH-EP1 cells assessed as increase in calcium flux by FLIPR; assay type: functional, cell-based
[2] = target: T1, Neuronal acetylcholine receptor; alpha4/beta2; test: Agonist activity at human alpha4beta2 nAChR low sensitivity form expressed in human SH-EP1 cells assessed as increase in calcium flux by FLIPR; assay type: functional, cell-based
[3] = target: T1, Neuronal acetylcholine receptor; alpha4/beta2; test: Agonist activity at human alpha4beta2 nAChR low sensitivity form expressed in human SH-EP1 cells assessed as increase in calcium flux by FLIPR relative to 10 uM nicotine; assay type: functional, cell-based
[4] = target: T2, Neuronal acetylcholine receptor; alpha3/beta4 (Homo sapiens, UniProt P30926+P32297); test: Displacement of [3H]epibatidine from human alpha3beta4 nAChR expressed in human SH-SY5Y cells; assay type: cell-based
Procedure, shortened: (§1)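 Binding to membranes from the cell lines: homogenised in PBS pH 7.4, spun at 40000g for 20 min at 4 °C, then incubated 2 h on ice in PBS with competitor (0.001 nM to 100 μM) and radioligand. Filters washed in ice-cold PBS and counted by scintillation. IC50 from nonlinear regression; Ki by Cheng-Prusoff. Minimum of three assays, ± SEM.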

[5] = target: Neuronal acetylcholine receptor subunit alpha-7 (Homo sapiens, UniProt P36544); test: Displacement of [3H]epibatidine from human alpha7 nAChR expressed in human HEK/RIC3 cells; assay type: cell-based; procedure, shortened: as §1
[6] = target: T2, Neuronal acetylcholine receptor; alpha3/beta4; test: Agonist activity at human alpha3beta4 nAChR expressed in human SH-SY5Y cells assessed as increase in calcium flux by FLIPR; assay type: functional, cell-based
[7] = target: Nicotinic acetylcholine receptor alpha6/alpha3/beta2/beta3 (Rattus norvegicus, UniProt P04757+P12390+P12391+P43143); test: Agonist activity at alpha6/alpha3beta2beta3 nAChR in Sprague-Dawley rat striatal synaptosomes assessed as induction of dopamine release; assay type: functional, subcellular, Brain
[8] = target: T1, Neuronal acetylcholine receptor; alpha4/beta2; test: Agonist activity at human alpha4beta2 nAChR expressed in human SH-EP1 cells by whole cell voltage clamp based electrophysiology method; assay type: functional
Procedure, shortened: (§2)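 Whole-cell voltage clamp at -60 mV, room temperature (22 ± 1 °C), one cell per agonist load, Dynaflow fast application. Agonist applied 1 s for α4β2 and 0.5 s for α7, with 30 s washout. Tris-based pipette solution, pH 7.3. Concentration-response data fitted to the Hill equation, with α4β2 fitted as the sum of two Hill equations. Max % relative to 1 mM ACh.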

[9] = target: Neuronal acetylcholine receptor; alpha3/alpha6/beta2/beta3 (Homo sapiens, UniProt P17787+P32297+Q05901+Q15825); test: Displacement of [3H]epibatidine from human alpha6/alpha3beta2beta3 nAChR expressed in HEK293T cells
[10] = target: T1, Neuronal acetylcholine receptor; alpha4/beta2; test: Agonist activity at human alpha4beta2 nAChR high sensitivity form expressed in human SH-EP1 cells assessed as increase in calcium flux by FLIPR relative to 10 uM nicotine; assay type: functional, cell-based
[11] = Agonist activity at rat alpha7 nAChR T6'S59 mutant expressed in rat GH4C1 cells by whole cell voltage clamp based electrophysiology method relative to 1 mM acetylcholine; assay type: functional, GH4-C1; procedure, shortened: as §2
[12] = Agonist activity at human nAChR alpha6/alpha3beta2beta3 V273S mutant expressed in HEK293T cells by FLIPR relative to 10 uM nicotine; assay type: functional, HEK-293T
[13] = target: Nicotinic acetylcholine receptor alpha6/alpha3/beta2/beta3 (Rattus norvegicus) (UniProt P04757+P12390+P12391+P43143); test: Agonist activity at alpha6/alpha3beta2beta3 nAChR in Sprague-Dawley rat striatal synaptosomes assessed as induction of dopamine release relative to 10 uM nicotine; assay type: functional, subcellular; conditions: Brain
[14] = target: T2, Neuronal acetylcholine receptor; alpha3/beta4; test: Agonist activity at human alpha3beta4 nAChR expressed in human SH-SY5Y cells assessed as increase in calcium flux by FLIPR relative to 10 uM nicotine; assay type: functional, cell-based
[15] = Agonist activity at human nAChR alpha6/alpha3beta2beta3 V273S mutant expressed in HEK293T cells by FLIPR; assay type: functional, cell-based; conditions: HEK-293T
[16] = Agonist activity at rat alpha7 nAChR T6'S59 mutant expressed in rat GH4C1 cells by whole cell voltage clamp based electrophysiology method; assay type: functional; conditions: GH4-C1; procedure, shortened: as §2
[17] = target: T1, Neuronal acetylcholine receptor; alpha4/beta2; test: Displacement of [3H]nicotine from human alpha4beta2 nAChR expressed in human SH-EP1 cells; assay type: cell-based; procedure, shortened: as §1
[18] = target: T1, Neuronal acetylcholine receptor; alpha4/beta2; test: Agonist activity at human alpha4beta2 nAChR expressed in human SH-EP1 cells by whole cell voltage clamp based electrophysiology method relative to 1 mM acetylcholine; assay type: functional; procedure, shortened: as §2
[19] = target: T3, Neuronal acetylcholine receptor subunit alpha-7 (Rattus norvegicus, UniProt Q05941); test: Agonist activity at rat alpha7 nAChR expressed in Xenopus laevis oocytes by two-electrode voltage clamp assay; assay type: functional, cell-based, Oocyte
[20] = target: T3, Neuronal acetylcholine receptor subunit alpha-7; test: Binding affinity to rat alpha7 nAChR expressed in Xenopus laevis oocytes; assay type: cell-based, Oocyte
Homo sapiens [21] = species on record: Homo sapiens; test: Selectivity index, ratio of Ki for human alpha3beta4 nAChR to Ki for human alpha4beta2 nAChR
Homo sapiens [22] = species on record: Homo sapiens; test: Ratio of EC50 for human nAChR alpha6/alpha3beta2beta3 V273S mutant to Ki for human alpha6/alpha3beta2beta3 nAChR
[23] = target: Neuronal acetylcholine receptor; alpha4/beta2 (Rattus norvegicus, UniProt P09483+P12390); test: Binding affinity to rat alpha4beta2 nAChR
[24] = target: T3, Neuronal acetylcholine receptor subunit alpha-7; test: Binding affinity to rat alpha7 nAChR
[25] = target: Neuronal acetylcholine receptor subunit alpha-7 (Mus musculus, UniProt P49582)
Neuronal acetylcholine receptor subunit alpha-7 (Mus musculus, UniProt P49582), sequence (P49582 whole entry): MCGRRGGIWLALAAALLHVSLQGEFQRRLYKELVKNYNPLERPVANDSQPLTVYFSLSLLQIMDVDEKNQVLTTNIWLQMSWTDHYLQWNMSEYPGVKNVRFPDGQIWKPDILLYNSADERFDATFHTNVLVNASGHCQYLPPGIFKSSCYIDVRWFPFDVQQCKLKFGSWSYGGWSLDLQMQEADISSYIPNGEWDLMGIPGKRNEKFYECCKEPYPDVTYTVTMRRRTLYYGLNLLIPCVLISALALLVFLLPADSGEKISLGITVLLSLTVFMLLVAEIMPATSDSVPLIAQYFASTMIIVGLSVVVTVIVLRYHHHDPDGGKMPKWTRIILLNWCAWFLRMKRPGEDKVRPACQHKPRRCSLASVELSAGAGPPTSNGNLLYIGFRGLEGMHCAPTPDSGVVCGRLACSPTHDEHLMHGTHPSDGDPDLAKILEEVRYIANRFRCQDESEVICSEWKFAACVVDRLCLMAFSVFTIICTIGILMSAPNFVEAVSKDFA

T3 sequence (Q05941 whole entry): as the sequence (P49582 whole entry) above, with R4G, T424A counted along it
Neuronal acetylcholine receptor subunit alpha-7 (Homo sapiens, UniProt P36544), sequence (P36544 whole entry): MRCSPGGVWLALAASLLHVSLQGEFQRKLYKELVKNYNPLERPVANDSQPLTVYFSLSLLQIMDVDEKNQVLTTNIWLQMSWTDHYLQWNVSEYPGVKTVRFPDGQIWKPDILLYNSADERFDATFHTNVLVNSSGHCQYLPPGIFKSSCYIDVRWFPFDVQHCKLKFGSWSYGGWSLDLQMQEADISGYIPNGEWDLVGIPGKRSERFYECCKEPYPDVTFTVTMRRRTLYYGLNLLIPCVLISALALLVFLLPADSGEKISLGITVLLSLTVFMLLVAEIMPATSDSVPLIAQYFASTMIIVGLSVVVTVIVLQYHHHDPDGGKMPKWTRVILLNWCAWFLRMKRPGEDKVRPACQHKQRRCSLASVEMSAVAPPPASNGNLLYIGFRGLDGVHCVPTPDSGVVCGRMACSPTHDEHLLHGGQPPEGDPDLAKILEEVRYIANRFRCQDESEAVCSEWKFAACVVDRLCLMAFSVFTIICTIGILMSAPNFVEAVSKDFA
T2 sequence (P30926 whole entry): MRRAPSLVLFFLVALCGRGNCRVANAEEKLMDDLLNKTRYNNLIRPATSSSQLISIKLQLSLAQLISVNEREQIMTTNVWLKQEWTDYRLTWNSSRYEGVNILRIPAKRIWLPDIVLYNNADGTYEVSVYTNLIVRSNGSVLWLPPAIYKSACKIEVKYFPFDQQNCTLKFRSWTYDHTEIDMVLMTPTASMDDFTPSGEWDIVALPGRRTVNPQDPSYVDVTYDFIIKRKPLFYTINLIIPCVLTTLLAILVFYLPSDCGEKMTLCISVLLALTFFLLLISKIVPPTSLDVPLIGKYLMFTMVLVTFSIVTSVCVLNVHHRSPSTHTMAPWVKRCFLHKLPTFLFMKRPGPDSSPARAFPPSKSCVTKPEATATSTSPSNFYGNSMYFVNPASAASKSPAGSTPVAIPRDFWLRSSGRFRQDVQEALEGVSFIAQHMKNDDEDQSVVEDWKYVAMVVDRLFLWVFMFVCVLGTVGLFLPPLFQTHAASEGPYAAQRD
T2 sequence (P32297 whole entry): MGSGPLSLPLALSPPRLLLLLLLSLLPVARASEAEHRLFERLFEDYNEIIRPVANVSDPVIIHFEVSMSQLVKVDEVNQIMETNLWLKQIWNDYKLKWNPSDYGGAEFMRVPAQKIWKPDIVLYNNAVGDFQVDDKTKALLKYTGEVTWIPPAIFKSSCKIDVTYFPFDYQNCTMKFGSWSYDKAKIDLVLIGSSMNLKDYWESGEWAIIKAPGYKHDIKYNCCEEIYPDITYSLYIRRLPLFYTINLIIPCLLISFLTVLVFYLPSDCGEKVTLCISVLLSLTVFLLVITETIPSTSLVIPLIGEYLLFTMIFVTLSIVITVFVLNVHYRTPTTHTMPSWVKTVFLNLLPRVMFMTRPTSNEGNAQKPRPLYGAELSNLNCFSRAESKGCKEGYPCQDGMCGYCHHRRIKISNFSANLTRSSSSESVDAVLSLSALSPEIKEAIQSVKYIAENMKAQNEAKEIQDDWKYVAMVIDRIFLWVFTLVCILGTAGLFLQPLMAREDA
Nicotinic acetylcholine receptor alpha6/alpha3/beta2/beta3, sequence (P04757 whole entry): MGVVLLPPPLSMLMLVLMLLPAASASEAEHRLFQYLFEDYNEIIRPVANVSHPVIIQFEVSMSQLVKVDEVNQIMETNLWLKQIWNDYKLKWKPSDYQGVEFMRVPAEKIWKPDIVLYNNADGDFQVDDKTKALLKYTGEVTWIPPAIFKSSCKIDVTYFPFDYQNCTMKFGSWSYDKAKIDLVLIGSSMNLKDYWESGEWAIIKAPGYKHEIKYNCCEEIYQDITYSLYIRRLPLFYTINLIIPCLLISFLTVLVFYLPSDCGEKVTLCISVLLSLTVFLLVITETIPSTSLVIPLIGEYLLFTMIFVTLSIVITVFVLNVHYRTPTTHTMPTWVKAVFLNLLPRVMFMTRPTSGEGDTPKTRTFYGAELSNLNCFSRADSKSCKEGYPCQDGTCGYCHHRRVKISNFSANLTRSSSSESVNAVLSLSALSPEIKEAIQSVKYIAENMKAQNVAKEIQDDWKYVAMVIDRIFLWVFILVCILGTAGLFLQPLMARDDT
Nicotinic acetylcholine receptor alpha6/alpha3/beta2/beta3, sequence (P12390 whole entry): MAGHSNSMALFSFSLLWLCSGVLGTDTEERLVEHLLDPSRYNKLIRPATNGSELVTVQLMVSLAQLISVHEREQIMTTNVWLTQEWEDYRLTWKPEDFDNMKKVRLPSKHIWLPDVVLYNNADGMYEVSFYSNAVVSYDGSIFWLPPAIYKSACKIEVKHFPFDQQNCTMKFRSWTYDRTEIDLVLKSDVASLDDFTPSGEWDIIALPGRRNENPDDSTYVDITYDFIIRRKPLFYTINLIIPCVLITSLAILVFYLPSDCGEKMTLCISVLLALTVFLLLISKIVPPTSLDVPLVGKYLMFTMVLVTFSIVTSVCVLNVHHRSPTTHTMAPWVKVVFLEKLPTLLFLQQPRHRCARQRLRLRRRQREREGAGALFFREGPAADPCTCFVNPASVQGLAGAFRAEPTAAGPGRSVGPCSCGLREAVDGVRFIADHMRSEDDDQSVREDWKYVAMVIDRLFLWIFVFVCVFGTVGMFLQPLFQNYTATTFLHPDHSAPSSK
Nicotinic acetylcholine receptor alpha6/alpha3/beta2/beta3, sequence (P12391 whole entry): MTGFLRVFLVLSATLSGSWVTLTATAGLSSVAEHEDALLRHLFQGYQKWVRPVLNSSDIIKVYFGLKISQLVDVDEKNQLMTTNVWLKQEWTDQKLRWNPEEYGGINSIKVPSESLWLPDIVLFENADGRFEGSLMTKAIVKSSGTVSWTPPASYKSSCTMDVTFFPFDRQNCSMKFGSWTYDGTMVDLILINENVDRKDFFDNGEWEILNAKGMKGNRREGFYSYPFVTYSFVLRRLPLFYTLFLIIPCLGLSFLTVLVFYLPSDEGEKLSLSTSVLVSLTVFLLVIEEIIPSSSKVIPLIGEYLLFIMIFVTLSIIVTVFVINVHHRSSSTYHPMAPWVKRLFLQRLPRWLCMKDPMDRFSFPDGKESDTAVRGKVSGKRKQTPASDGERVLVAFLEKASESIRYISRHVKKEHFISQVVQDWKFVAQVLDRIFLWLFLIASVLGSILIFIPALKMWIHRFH
Nicotinic acetylcholine receptor alpha6/alpha3/beta2/beta3, sequence (P43143 whole entry): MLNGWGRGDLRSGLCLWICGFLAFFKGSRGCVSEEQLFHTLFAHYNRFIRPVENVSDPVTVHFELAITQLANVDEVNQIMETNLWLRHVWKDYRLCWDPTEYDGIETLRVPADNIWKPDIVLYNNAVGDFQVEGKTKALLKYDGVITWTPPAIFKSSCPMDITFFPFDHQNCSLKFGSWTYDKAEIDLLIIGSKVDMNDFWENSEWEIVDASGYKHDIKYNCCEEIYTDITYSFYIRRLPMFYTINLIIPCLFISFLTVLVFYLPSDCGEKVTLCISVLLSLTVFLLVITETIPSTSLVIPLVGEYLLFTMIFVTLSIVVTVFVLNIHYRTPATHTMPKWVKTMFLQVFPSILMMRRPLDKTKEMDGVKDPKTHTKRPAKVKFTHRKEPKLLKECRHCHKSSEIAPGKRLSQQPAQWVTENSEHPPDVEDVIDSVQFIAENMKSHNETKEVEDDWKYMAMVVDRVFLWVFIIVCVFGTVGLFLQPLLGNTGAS
Neuronal acetylcholine receptor; alpha4/beta2 (Rattus norvegicus, UniProt P09483+P12390), sequence (P09483 whole entry): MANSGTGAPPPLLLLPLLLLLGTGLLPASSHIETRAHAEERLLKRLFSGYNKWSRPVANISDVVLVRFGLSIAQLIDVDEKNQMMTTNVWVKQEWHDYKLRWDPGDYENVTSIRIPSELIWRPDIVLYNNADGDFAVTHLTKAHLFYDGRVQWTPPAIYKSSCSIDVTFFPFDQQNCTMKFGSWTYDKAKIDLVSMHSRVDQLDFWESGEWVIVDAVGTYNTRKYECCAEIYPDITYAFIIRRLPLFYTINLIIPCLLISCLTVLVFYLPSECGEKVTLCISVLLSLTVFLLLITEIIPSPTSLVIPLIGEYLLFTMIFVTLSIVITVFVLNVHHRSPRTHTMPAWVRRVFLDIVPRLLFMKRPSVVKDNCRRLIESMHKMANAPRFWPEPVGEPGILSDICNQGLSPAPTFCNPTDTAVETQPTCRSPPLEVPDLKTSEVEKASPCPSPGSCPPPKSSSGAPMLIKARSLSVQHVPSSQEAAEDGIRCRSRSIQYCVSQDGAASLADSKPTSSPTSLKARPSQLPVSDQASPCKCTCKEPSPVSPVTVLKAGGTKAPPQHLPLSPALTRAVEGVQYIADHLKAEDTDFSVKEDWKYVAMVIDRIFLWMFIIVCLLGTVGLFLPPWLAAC
Neuronal acetylcholine receptor; alpha4/beta2 (Rattus norvegicus, UniProt P09483+P12390), sequence (P12390 whole entry): as the sequence (P12390 whole entry) above

SMILES | EC50 [1] [µM] | EC50 [2] [µM] | %max [3] [%] | Ki [4] [µM] | Ki [5] [µM] | EC50 [6] [µM] | EC50 [7] [µM] | EC50 [8] [µM] | Ki [9] [µM] | %max [10] [%] | %max [11] [%] | %max [12] [%] | %max [13] [%] | %max [14] [%] | EC50 [15] [µM] | EC50 [16] [µM] | Ki [17] [µM] | %max [18] [%] | also measured
C1=C(c2cncc(Oc3ccccc3)c2)CC2CNCC1C2 (stereo not given) | 0.062 | 0.654 | 30 | 0.0019 | 0.022 | 0.023 | 0.718 | 0.59 | 0.0048 | 52 | 31 | 0 | 57 | 101 | > 10 | 0.35 | 0.0007 | 9 | 
CC(C)Oc1cncc(C2=CC3CNCC(C2)C3)c1 (stereo not given) | 0.164 | 0.562 | 54 | 0.0048 | 0.105 | 0.069 | 1.09 | 1.4 | 0.0026 | 75 | 92 | 3 | 86 | 160 | > 10 | 2.8 | 0.00026 | 11 | 
c1cnc2cc3c(cc2n1)[C@@H]1CNC[C@H]3C1 [VARENICLINE] |  |  |  |  |  |  |  |  |  |  |  |  |  |  |  |  |  |  | EC50 [19]: 18 µM; Ki [20]: 0.3 µM
CC(C)Oc1cncc(C2=CC3CC(C2)CN(C)C3)c1 (stereo not given) | > 10 | > 10 | 3.3 | 1.73 | > 10 | > 10 | 0.879 | 3.5 | 0.69 | 1 | 60 | 0.2 | 63 | 15 | > 10 | 21.3 | 0.0022 | 10 | 
CN1C[C@@H]2C=C(c3cccnc3)C[C@@H](C2)C1 | 6.66 | > 10 | 17 | 1.8 | 0.07 | > 10 | 0.855 | 3.1 | 0.32 | 53 | 87 | 9 | 13 | 25 | > 10 | 6 | 0.0094 | 18 | 
C1=C(c2cccnc2)C[C@@H]2CNC[C@H]1C2 | 0.0023 | 0.035 | 131 | 0.023 | 0.0013 | 0.073 | 0.0014 | 0.05 | 0.001 | 111 | 28 | 82 | 49 | 139 | 0.015 | 0.02 | 0.0001 | 32 | Ratio Ki (Homo sapiens [21]): 230; Ratio (Homo sapiens [22]): 15
O=c1cccc2n1C[C@@H]1CNC[C@H]2C1 [CYTISINICLINE] |  |  |  |  |  |  |  |  |  |  |  |  |  |  |  |  |  |  | Ki [23]: 0.001 µM; Ki [24]: 8 µM
C1=C(c2cccnc2)C[C@H]2CNC[C@@H]1C2 | 0.0023 | 0.012 | 129 | 0.004 | 0.0012 | 0.037 | 0.00095 | 0.1 | 0.00095 | 114 | 20 | 110 | 73 | 142 | 0.014 | 0.03 | 0.0002 | 40 | Ratio Ki (Homo sapiens [21]): 20; Ratio (Homo sapiens [22]): 15
CN1C[C@H]2C=C(c3cccnc3)C[C@H](C2)C1 | > 10 | 7.66 | 11 | 0.534 | 0.074 | 7.53 | > 10 | 3.5 | 0.3 | 19 | 100 | 7 | 27 | 31 | > 10 | 3.8 | 0.0021 | 19 | 
CN1CCC[C@H]1c1cccnc1 [NICOTINE] |  |  |  |  |  |  |  |  |  |  |  |  |  |  |  |  |  |  | Ki [25]: 0.244 µM
